This is an account of results in the array DNA melting data of Ke et al. (doi:10.1101/2024.01.08.574731).

The nature of series [1]: melting temperature; fluorescence melt of hairpins on a sequencing array, two-state fit, raised by 9.35 °C to match UV melts. The following applies: sodium 0.088 M. The method, boiled down: (§1)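 Library hairpins on a sequenced MiSeq flow cell carried annealed Cy3 and quencher oligos, and their Cy3 fluorescence was imaged in 50 mM Na-HEPES pH 8.0 with 25 mM NaCl, in 2.5 °C steps up to 60 °C. Signals were normalised to Cy3 before quenching and to control constructs. Melting temperature and folding enthalpy were obtained from bootstrapped two-state fits, combined by inverse-variance weighting across four replicates, and the fitted temperatures were then raised by 9.35 °C to match UV melts.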

Series [2] in a line: folding enthalpy; higher = less favourable; fluorescence melt of hairpins on a sequencing array, two-state fit. The following applies: sodium 0.088 M. An outline of the steps:
as §1

As to GTCCCGGGAAACTGGGGC (.(((.(....).))).), in series [1], the Tm was 48.6 °C. Further, the folding enthalpy in series [2] is -41.1 kcal/mol.

GTGCATGGAAACATGTAC ((.((((....)))).)): the Tm in series [1] turned out to be 48.7 °C. For the same sequence, the folding enthalpy in series [2] was -31.7 kcal/mol.

As to GCGTGGCCGAAAGGCCGC (((..(((....)))))), the Tm in series [1] was determined as 57.2 °C. Further, in series [2], the folding enthalpy was -9.18 kcal/mol.

For GTCATCGGAAACGATGGC (.(((((....))))).), in series [1], the Tm is 56.2 °C. In series [2], the folding enthalpy is -28.1 kcal/mol.

For the sequence GCGCCGCGAAAGCGTAGC ((..(((....)))..)), the Tm in series [1] turned out to be 59.1 °C. Moreover, the folding enthalpy in series [2] is -13.5 kcal/mol.

In the case of GCAAGGCGAAAGCATCGC ((.(.((....)).).)), the Tm in series [1] is 37.3 °C. The folding enthalpy in series [2] is -14.4 kcal/mol.

For the sequence GTAATTGGAAACGATTAC (((((.(....).))))), in series [1], the Tm is 38.1 °C. Besides, the folding enthalpy in series [2] was -32.4 kcal/mol.

In the case of CCGAGGAAACTCGG (((((....))))), the Tm in series [1] stood at 55.9 °C. The folding enthalpy in series [2] was -23.9 kcal/mol.

As for GGACCAGGAAACTGGCCC ((.((((....)))).)), the Tm in series [1] is 52.3 °C. Also, the folding enthalpy in series [2] was -35.4 kcal/mol.

For GCAGTGCGAAAGCGCAGC ((.(.((....)).).)), in series [1], the Tm was determined as 62.3 °C. In addition, the folding enthalpy in series [2] was -14.2 kcal/mol.

Turning to GCTACGCGAAAGCTTTGC ((.(.((....)).).)), in series [1], the Tm is 36.7 °C. In addition, the folding enthalpy in series [2] is -13 kcal/mol.

Regarding “CGCGGAAAAACAACAACCGCG ((.................))”, in series [1], the Tm worked out at 44.5 °C. Further, the folding enthalpy in series [2] was -25.1 kcal/mol.

Consider GCTGTAGGAAACTATGGC ((..(((....)))..)), for which the Tm in series [1] was 34.7 °C. The folding enthalpy in series [2] was -26.3 kcal/mol.

As for GTCGCACCGAAAGGTGAC (((..(((....)))))), the Tm in series [1] was found to be 35 °C. Moreover, the folding enthalpy in series [2] was -8.3 kcal/mol.

Regarding GTAAGTCGAAAGACCTAC (((.(((....))).))), the Tm in series [1] stood at 35.7 °C. In addition, the folding enthalpy in series [2] is -17 kcal/mol.

On to GTGTTCGAAAGAATTCAC ((((((....)))..))), for which the Tm in series [1] came to 28.8 °C. In series [2], the folding enthalpy was -10.3 kcal/mol.

As to GCGCAGCGAAAGCTTAGC ((..(((....)))..)), in series [1], the Tm is 40.5 °C. For the same sequence, the folding enthalpy in series [2] was -9.17 kcal/mol.

As to GATCGACGCTCGATC ((((((...)))))), the Tm in series [1] is 49.6 °C. For the same sequence, the folding enthalpy in series [2] was -41.3 kcal/mol.

On to GTCGCAGGAAACTGCAAC ((.((((....)))).)), for which the Tm in series [1] amounted to 41.1 °C. Further, the folding enthalpy in series [2] was -16.7 kcal/mol.

Take GACCAGGAAACTGGTC ((((((....)))))): the Tm in series [1] stood at 63.4 °C. In addition, in series [2], the folding enthalpy was -39 kcal/mol.

Consider GATCTTGGCGAAGATC ((((((....)))))), for which the Tm in series [1] amounted to 47 °C. The folding enthalpy in series [2] is -30.8 kcal/mol.

Regarding GGAATGACGAAAGTCTCC (((..(((....)))))), the Tm in series [1] was 28.8 °C. Also, the folding enthalpy in series [2] is -13.3 kcal/mol.

On to GCGACATCGAAAGATCGC (((..(((....)))))), for which, in series [1], the Tm amounted to 45.9 °C. Further, the folding enthalpy in series [2] is -26.7 kcal/mol.

As for GATCCGTCTCGGATC ((((((...)))))), in series [1], the Tm was determined as 59.7 °C. For the same sequence, the folding enthalpy in series [2] was -42.8 kcal/mol.

For the sequence GGCTTTGGAAACAGAGTC (.((.((....)).)).), the Tm in series [1] was found to be 29.3 °C. For the same sequence, the folding enthalpy in series [2] was -10.1 kcal/mol.

As to GTCACAGGAAACTGCGAC (((.(((....))).))), the Tm in series [1] was 46.1 °C. The folding enthalpy in series [2] was -28.8 kcal/mol.

Turning to GAATCTGGAAACGGATTC (((((.(....).))))), in series [1], the Tm is 44.8 °C. Moreover, the folding enthalpy in series [2] is -35.1 kcal/mol.

As for GACAACGGAAACGCTGTC ((((.((....)).)))), the Tm in series [1] was found to be 45.6 °C. In addition, in series [2], the folding enthalpy is -34.7 kcal/mol.

GGTTGGGGAAACCTAGCC ((.(.((....)).).)): the Tm in series [1] came out at 38 °C. Besides, the folding enthalpy in series [2] is -19.1 kcal/mol.

GCCTGCGAAAGCATGGGC ((((((....)))..))): the Tm in series [1] is 56.7 °C. For the same sequence, the folding enthalpy in series [2] is -21.4 kcal/mol.
